In ChEMBL document CHEMBL1955718, “Discovery of new orally effective analgesic and anti-inflammatory hybrid furoxanyl N-acylhydrazone derivatives” (Bioorg Med Chem, 2012):

Assays:
[1] = Inhibition of soybean lipoxygenase using arachidonic acid as substrate; set-up: species or system Glycine max
Summary of the method: (§1)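 Soybean 15-lipoxygenase kit assay, arachidonic acid substrate, H2O2 as lipoxygenating agent in 0.1 M Tris-HCl pH 7.4. Single-point screen at 50 µM. IC50 found by varying concentration over 10–100 µM. Quercetin at 4 µM as positive control; duplicate means; Student t-test.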

[2] = tested on: HT-29; experiment: Pro-inflammatory activity in NFkappaB-GFP transfected human HT-29 cells at 25 to 400 uM after 24 hrs by propidium iodide staining-based flow cytometric analysis; type: ADME, cell-based; settings: ht-29, 24 h
Summary of the method: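 Reporter HT-29-NF-κB-hrGFP cells given compound alone, without TNF-α, for 18–24 h at 37 °C after the same 2 h pre-incubation. GFP-positive live (propidium iodide-excluding) cells counted by flow cytometry; IL-8 in supernatant measured by bead-based flow cytometry.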

[3] = Cytotoxicity against mouse […] cells after 48 hrs by MTT assay; type: cell-based
Summary of the method: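 J774 macrophages in DMEM (4 mM L-glutamine, 10% heat-inactivated FBS) were seeded at 1 × 10^5 cells/well and grown for 48 h at 37 °C, 5% CO2. They were then exposed to compounds at 25–400 µM for 48 h. MTT (0.1 mg/mL final) was added for 3 h, formazan was dissolved in DMSO/glycine buffer pH 10.5, and absorbance was read at 560 nm to give an IC50.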

[4] = tested on: HT-29; experiment: Inhibition of NF-kappaB activation expressed in human HT-29 cells assessed as inhibition of TNFalpha-stimulated IL8 release at 100 uM after 24 hrs by flow cytometric analysis relative to control; type: cell-based
Summary of the method: (§2)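 Reporter HT-29-NF-κB-hrGFP cells pretreated 2 h with compound (DMSO <0.5%) at the highest concentration with 100% survival, then stimulated with TNF-α (3 ng/mL final) for 18–24 h at 37 °C. IL-8 in clarified supernatant measured by flow cytometric bead assay (500 events). Expressed as % of TNF-α/DMSO control ± SD; thalidomide as reference.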

[5] = tested on: HT-29; experiment: Inhibition of TNFalpha-induced NF-kappaB activation expressed in human HT-29 cells coexpressing hrGFP at 100 uM after 24 hrs by propidium iodide staining-based flow cytometric analysis relative to control; type: cell-based
Summary of the method: (§3)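 HT-29 cells stably expressing NF-κB-driven hrGFP given compound (DMSO <0.5%) for 2 h at the maximum non-cytotoxic concentration, then TNF-α at 3 ng/mL final for 18–24 h. Cells trypsinised and stained with propidium iodide; 5000 events gated on FSC/SSC. The %GFP-positive among PI-excluding live cells is normalised to TNF-α/DMSO control, ± SD.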

[6] = Cytotoxicity against human HT-29 cells expressing NF-kappaB-hrGFP assessed as highest non-cytotoxic dose for 100% cell survival after 24 hrs by MTT assay; type: cell-based; settings: read-out: Activity
Summary of the method: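 HT-29 cells stably carrying pNF-κB-hrGFP, seeded at 0.5 × 10^6/mL in DMEM with 10% FBS, grown 24 h at 37 °C, 5% CO2. Compounds added in DMSO (<0.5% v/v final) at 12.5–400 µM for 24 h. Viability by MTT reduction (2 h), formazan dissolved in DMSO/glycine buffer, read at 560 nm.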

[7] = tested on: Rattus norvegicus; experiment: Antiinflammatory activity in albino rat assessed as inhibition of carrageenan-induced paw edema at 100 umol/kg, po administered 1 hr before carrageenan challenge measured after 3 hrs by plethysmometric analysis relative to control; type: functional
Summary of the method: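 Albino rats of both sexes (150–200 g) were dosed orally as a suspension in 1% Tween 80 in saline, with vehicle controls. After 1 h, 0.1 mL 1% carrageenan or saline was injected subplantar. Paw volume was read by glass plethysmometer at 3 h. Edema = carrageenan-paw minus saline-paw volume; % inhibition vs vehicle; Student t-test.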

[8] = tested on: Glycine max; experiment: Inhibition of soybean lipoxygenase using arachidonic acid as substrate at 50 uM; summary of the method: as §1
[9] = tested on: Mus musculus; experiment: Analgesic activity in albino mouse assessed as inhibition of acetic acid-induced abdominal constriction at 100 umol/kg, po administered 1 hr before acetic acid challenge measured after 60 mins relative to control; type: functional; settings: Abdomen
Summary of the method: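 Albino mice of both sexes (18–23 g) were dosed orally as a suspension in 5% arabic gum in saline, with vehicle controls. After 1 h they received 0.6% acetic acid ip (0.1 mL/10 g). Constrictions were counted for 20 min starting 10 min after injection. Data are % inhibition vs vehicle, mean ± SEM, Student t-test.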

[10] = tested on: HT-29; experiment: Inhibition of TNFalpha-induced NF-kappaB activation expressed in human HT-29 cells coexpressing hrGFP at 400 uM after 24 hrs by propidium iodide staining-based flow cytometric analysis relative to control; type: cell-based; summary of the method: as §3
[11] = tested on: HT-29; experiment: Inhibition of NF-kappaB activation expressed in human HT-29 cells assessed as inhibition of TNFalpha-stimulated IL8 release at 400 uM after 24 hrs by flow cytometric analysis relative to control; type: cell-based; summary of the method: as §2
[12] = Induction of NO release in 0.1 M Tris-HCl and 0.1 mM DTPA at pH 8.3 measured for 20 mins in presence of cysteine; type: physicochemical; settings: buffer, pH 8.3, 20 min
Summary of the method: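 Electrochemical NO detection with an ISO-NOP sensor. Compounds in DMSO added to 0.1 M Tris-HCl, 0.1 mM DTPA at pH 7.4 or 8.3. Cysteine (300 or 100 µM) added and NO recorded for 20 min at 25 or 37 °C; compound:Cys ratio 1:1 at 25 °C, with 3:1 and 37 °C runs also made.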

SMILES | IC50 [1] | Activity [2] | IC50 [3] | inhibition [4] | NF-kappaB activity (% of TNF-alpha control) [5] | MNTC at 24 h [6] | inhibition in vivo at 100 µmol/kg [7] | inhibition [8] | inhibition in vivo at 100 µmol/kg [9] | NF-kappaB activity (GFP-positive cells), % of TNF-alpha control [10] | inhibition [11] | Activity [12]
Cc1c(C(=O)N/N=C/c2cccs2)no[n+]1[O-] | > 100 µM | Non-toxic | > 400 µM | 75% | 122% | 100 µM | 0% | 10% | 14% | – | – | –
Cc1c(C(=O)N/N=C/c2ccco2)no[n+]1[O-] | – | Non-toxic | > 400 µM | 82% | 99% | 100 µM | – | 0% | – | – | – | –
O=C(N/N=C/c1ccc2no[n+]([O-])c2c1)c1ccc2c(c1)OCO2 | 50 µM | Non-toxic | 141 µM | – | – | 400 µM | – | 55% | – | 87% | 64% | 0 nM/min
O=C(N/N=C/c1c(-c2ccccc2)no[n+]1[O-])c1cnn(-c2ccccc2)c1 | – | Non-toxic | 42 µM | – | – | 400 µM | – | – | – | 105% | – | –
Cc1c(C(=O)N/N=C/c2ccc(Br)cc2)no[n+]1[O-] | – | Non-toxic | 162 µM | 61% | 126% | 100 µM | 0% | 0% | 23% | – | – | –
COc1ccc(/C=N/NC(=O)c2no[n+]([O-])c2C)cc1O | – | Non-toxic | > 400 µM | – | – | 400 µM | – | 58% | – | 117% | 59% | –
Cc1c(C(=O)N/N=C/c2ccc3no[n+]([O-])c3c2)no[n+]1[O-] | – | Non-toxic | > 400 µM | – | – | 400 µM | – | – | – | 121% | 68% | –
Cc1c(/C=N/NC(=O)c2no[n+]([O-])c2C)no[n+]1[O-] | 50 µM | Non-toxic | > 400 µM | 65% | 127% | 100 µM | 10% | 55% | 14% | – | – | –
Cc1nc2ccccn2c1C(=O)N/N=C/c1ccc2no[n+]([O-])c2c1 | – | Non-toxic | > 400 µM | – | – | 400 µM | – | – | – | 104% | 76% | –
Cc1c(C(=O)N/N=C/c2ccc(C(F)(F)F)cc2)no[n+]1[O-] | 50 µM | Non-toxic | > 400 µM | – | – | 400 µM | – | 55% | – | 55% | – | –
COc1cc(/C=N/NC(=O)c2no[n+]([O-])c2C)ccc1O | – | Non-toxic | > 400 µM | 77% | 149% | 100 µM | – | 1% | – | – | – | 0 nM/min
Cc1c(C(=O)N/N=C/c2ccc([N+](=O)[O-])s2)no[n+]1[O-] | – | Non-toxic | 68 µM | – | 111% | 100 µM | – | – | – | – | – | –
Cc1nc2ccccn2c1C(=O)N/N=C/c1no[n+]([O-])c1C | – | Non-toxic | > 400 µM | – | – | 400 µM | – | – | – | 120% | 77% | –
Cc1c(/C=N/NC(=O)c2cnn(-c3ccccc3)c2)no[n+]1[O-] (mixture of isomers) | – | Non-toxic | 295 µM | – | 80% | 100 µM | – | 0% | – | – | – | –
O=C(N/N=C/c1ccc2no[n+]([O-])c2c1)c1cnn(-c2ccccc2)c1 | – | Non-toxic | 37 µM | – | – | – | – | – | – | – | – | –
COc1ccc(/C=N/NC(=O)c2no[n+]([O-])c2C)cc1OC | – | Non-toxic | > 400 µM | – | – | 400 µM | 4% | 0% | 17% | 120% | 68% | –
Cc1c(/C=N/NC(=O)c2ccc3c(c2)OCO3)no[n+]1[O-] | – | Non-toxic | 132 µM | – | – | 400 µM | – | – | – | 102% | 106% | –
Cc1c(C(=O)N/N=C/c2c(-c3ccccc3)no[n+]2[O-])no[n+]1[O-] | – | Non-toxic | > 400 µM | 77% | 122% | 100 µM | – | – | – | – | – | –
Cc1c(C(=O)N/N=C/c2ccc([N+](=O)[O-])o2)no[n+]1[O-] | – | Non-toxic | 96 µM | 48% | 136% | 100 µM | 14% | – | 13% | – | – | –
Cc1c(C(=O)N/N=C/c2ccc3c(c2)OCO3)no[n+]1[O-] | – | Non-toxic | > 400 µM | 98% | 97% | 100 µM | – | – | – | – | – | –
